In ChEMBL document CHEMBL1128352, “Substituted (1,2-diarylethyl)amide acyl-CoA:cholesterol acyltransferase inhibitors: effect of polar groups on in vitro and in vivo activity” (J Med Chem, 1995):
pIC50: −log10 of the molar value.

Experiments:
[1] = target: T1, Sterol O-acyltransferase 1 (Rattus norvegicus, UniProt O70536); assay: In vitro inhibition of acyl coenzyme A:cholesterol acyltransferase 1, rat liver microsomal assay
T1 sequence (O70536 whole entry): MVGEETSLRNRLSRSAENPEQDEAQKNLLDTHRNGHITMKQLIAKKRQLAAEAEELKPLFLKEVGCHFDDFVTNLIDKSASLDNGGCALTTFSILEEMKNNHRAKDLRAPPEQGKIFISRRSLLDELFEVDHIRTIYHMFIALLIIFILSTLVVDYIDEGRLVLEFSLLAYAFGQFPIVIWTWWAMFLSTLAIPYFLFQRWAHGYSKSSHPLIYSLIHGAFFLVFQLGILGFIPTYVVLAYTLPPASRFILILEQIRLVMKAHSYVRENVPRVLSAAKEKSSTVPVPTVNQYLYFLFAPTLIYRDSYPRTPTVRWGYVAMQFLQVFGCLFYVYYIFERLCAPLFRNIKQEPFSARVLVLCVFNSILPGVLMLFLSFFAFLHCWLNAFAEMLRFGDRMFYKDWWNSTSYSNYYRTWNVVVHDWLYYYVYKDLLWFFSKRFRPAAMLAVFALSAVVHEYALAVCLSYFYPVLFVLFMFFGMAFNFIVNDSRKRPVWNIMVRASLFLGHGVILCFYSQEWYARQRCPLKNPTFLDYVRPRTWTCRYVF
Summary of the method: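 Compound added from DMSO stock and preincubated 15 min at 37 °C. [³H]oleoyl-CoA (10 µM final, 1 µCi) then added for 15 min at 37 °C. Cholesteryl [³H]oleate separated by silica TLC and counted by liquid scintillation.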

[2] = test system: Cricetinae gen. sp.; assay: In vivo effect on cholesteryl esters level of cholesterol-fed hamsters at a dose of 50 mg/kg per oral; assay type: functional
Summary of the method: (§1)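 Male golden Syrian hamsters (100–125 g) were fed a high-cholesterol diet for 7 days. Compound was given by oral gavage in 0.2 mL corn oil/day. Liver lipids were Folch-extracted and hepatic cholesteryl ester measured by HPLC. Results are given as percent change versus cholesterol-fed controls dosed with vehicle alone.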

[3] = test system: Cricetinae gen. sp.; assay: In vivo effect on serum cholesterol level of cholesterol-fed hamsters at a dose of 50 mg/kg per oral; assay type: functional
[4] = test system: Cricetinae gen. sp.; assay: In vivo effect on cholesteryl esters in cholesterol-fed hamsters at a dose of 50(mpk); assay type: functional; summary of the method: as §1
[5] = test system: Cricetinae gen. sp.; assay: In vivo dose effecting the cholesteryl esters in cholesterol-fed hamsters at a dose of 50(mpk); assay type: functional
[6] = test system: Cricetinae gen. sp.; assay: In vivo effect on serum cholesterol level of cholesterol-fed hamsters at a dose of 50(mpk); assay type: functional
[7] = test system: Cricetinae gen. sp.; assay: In vivo effect on cholesteryl esters in cholesterol-fed hamsters at a dose of 100(mpk); assay type: functional; summary of the method: as §1
[8] = test system: Cricetinae gen. sp.; assay: In vivo effect on serum cholesterol level of cholesterol-fed hamsters at a dose of 100(mpk); assay type: functional
[9] = target: T2, Sterol O-acyltransferase 1 (Rattus norvegicus) (UniProt O70536); assay: In vitro ability of compound to inhibit Acyl coenzyme A:cholesterol acyltransferase 1 using rat liver microsomal assay; conditions: concentration not given here
T2 sequence (whole entry): T1 sequence (O70536 whole entry)
Summary of the method: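 Rat liver microsomes (12.5 µg protein) in 0.1 M potassium phosphate with 2 mM DTT, pH 7.4, and 90 µM fatty-acid-free BSA. Compound added from DMSO stock and preincubated 15 min at 37 °C. [³H]oleoyl-CoA (10 µM final, 1 µCi) then added for 15 min at 37 °C. Cholesteryl [³H]oleate separated by silica TLC and counted by liquid scintillation.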

Compound	pIC50 [1]	Change [2] [%]	Change [3] [%]	further results
C[Si](C)(C)CCOCn1ccnc1CC(NC(=O)C(c1ccccc1)c1ccccc1)c1ccccc1 (configuration not stated)	5.30	-24	0	–
Nc1ccc(CC(NC(=O)C(c2ccccc2)c2ccccc2)c2ccccc2)cc1 (stereo in doubt; (+)-5)	–	0	–	–
O=C(NC(Cc1ccncc1)c1ccccc1)C(c1ccccc1)c1ccccc1 (configuration not stated)	5.74	-52	-10	–
COc1ccc(CC(NC(=O)C(c2ccccc2)c2ccccc2)c2ccc(OC)cc2)cc1 (configuration not stated)	< 5.00	-32	0	–
Nc1ccc(C(Cc2ccccc2)NC(=O)C(c2ccccc2)c2ccccc2)cc1 (configuration not stated)	5.55	-24	0	–
O=C(NC(Cc1ncc[nH]1)c1ccccc1)C(c1ccccc1)c1ccccc1 (configuration not stated)	< 5.00	–	–	–
COc1ccc(CC(NC(=O)C(c2ccccc2)c2ccccc2)c2ccccc2)cc1OC (configuration not stated)	6.30	-26	-21	–
O=C(NC(Cc1ccccc1)c1cc[n+]([O-])cc1)C(c1ccccc1)c1ccccc1 (configuration not stated)	< 5.00	-28	0	–
Nc1ccc(CC(NC(=O)C(c2ccccc2)c2ccccc2)c2ccccc2)cc1 (racemic)	–	–	–	Change [4]: -60%; ED50 [5]: 21 mg/kg; Change [6]: -13%
O=C(NC(Cc1ccccc1)c1ccncc1)C(c1ccccc1)c1ccccc1 (configuration not stated)	5.64	-29	-13	–
O=C(O)c1ccc(CC(NC(=O)C(c2ccccc2)c2ccccc2)c2ccccc2)cc1 (configuration not stated)	< 5.00	–	–	–
CCCCCCCN(Cc1ccc(CC(C)(C)C)cc1)C(=O)Nc1ccc(F)cc1F [CL-277082]	–	–	–	Change [4]: -85%; ED50 [5]: 15 mg/kg; Change [6]: -29%
C[Si](C)(C)CCOCn1ccnc1C(Cc1ccccc1)NC(=O)C(c1ccccc1)c1ccccc1 (configuration not stated)	< 5.00	–	–	–
CCCCCCCCCC[Si](C)(C)CCC(=O)NC(Cc1ccc(C)cc1)c1ccccc1 (configuration not stated)	6.52	–	–	Change [7]: 0%; Change [8]: -5%
COc1cccc(C(Cc2ccccc2)NC(=O)C(c2ccccc2)c2ccccc2)c1 (configuration not stated)	5.82	0	0	–
CCCCCCCCCCC(C)(C)C(=O)Nc1c(OC)cc(OC)cc1OC [CL-976]	–	–	–	Change [4]: -67%; ED50 [5]: 20 mg/kg; Change [6]: -10%
CC(=O)Nc1ccc(CC(NC(=O)C(c2ccccc2)c2ccccc2)c2ccccc2)cc1 (configuration not stated)	6.46	0	-12	–
O=C(NC(Cn1ccnc1)c1ccccc1)C(c1ccccc1)c1ccccc1 (configuration not stated)	5.46	0	0	–
COC(=O)c1ccc(CC(NC(=O)C(c2ccccc2)c2ccccc2)c2ccccc2)cc1 (configuration not stated)	< 5.00	–	–	–

Compound	pIC50 [1]	Change [2] [%]	Change [3] [%]	further results
O=C(NC(Cc1ccccc1)c1ccccc1)C(c1ccccc1)c1ccccc1 (configuration not stated)	6.34	–	–	Change [4]: -15%; Change [6]: 0%
CCCCCCCC/C=C\CCCCCCC(C)(C)C(=O)NC(Cc1ccc(N)cc1)c1ccccc1 (configuration not stated)	6.44	–	–	Change [7]: -54%; Change [8]: -24%
Nc1cccc(CC(NC(=O)C(c2ccccc2)c2ccccc2)c2ccccc2)c1 (configuration not stated)	5.30	-31	-15	–
COc1ccc(C(Cc2ccccc2)NC(=O)C(c2ccccc2)c2ccccc2)cc1 (configuration not stated)	5.82	-69	-14	–
CCCCCCCn1ccnc1CC(NC(=O)C(c1ccccc1)c1ccccc1)c1ccccc1 (configuration not stated)	5.30	0	0	–
COc1ccccc1C(Cc1ccccc1)NC(=O)C(c1ccccc1)c1ccccc1 (configuration not stated)	5.74	-51	0	–
O=C(NC(Cc1ccccc1)c1ccc(O)cc1)C(c1ccccc1)c1ccccc1 (configuration not stated)	6.00	-69	-14	–
COc1ccc(CC(NC(=O)C(c2ccccc2)c2ccccc2)c2cccc(OC)c2)cc1 (configuration not stated)	5.62	0	-20	–
O=C(NC(Cc1ccccc1)c1ncc[nH]1)C(c1ccccc1)c1ccccc1 (configuration not stated)	< 5.00	–	–	–
Nc1ccc(CC(NC(=O)C(c2ccccc2)c2ccccc2)c2ccccc2)cc1 (single isomer, unassigned; (-))	–	-81	0	–
O=C(NC(Cc1ccccc1)c1cccnc1)C(c1ccccc1)c1ccccc1 (configuration not stated)	5.40	0	-9	–
CCCCCCCC/C=C\CCCCCCCC(=O)NC(Cc1ccccc1)c1ccccc1 (configuration not stated)	–	–	–	Change [7]: -23%; Change [8]: -4%
O=C(O)c1ccc(C(Cc2ccccc2)NC(=O)C(c2ccccc2)c2ccccc2)cc1 (configuration not stated)	5.00	0	0	–
COc1ccc(CC(NC(=O)C(c2ccccc2)c2ccccc2)c2ccccc2)cc1 (configuration not stated)	5.80	-65	-14	–
O=C(NC(Cc1ccc(O)cc1)c1ccccc1)C(c1ccccc1)c1ccccc1 (configuration not stated)	6.10	0	0	–
CS(=O)(=O)Nc1ccc(CC(NC(=O)C(c2ccccc2)c2ccccc2)c2ccccc2)cc1 (configuration not stated)	6.44	-32	-17	–
O=C(NC(Cc1ccccc1)c1cccc(O)c1)C(c1ccccc1)c1ccccc1 (configuration not stated)	–	-19	-17	inhibition [9]: 88%
O=C(NC(Cc1ccc(O)cc1)c1ccc(O)cc1)C(c1ccccc1)c1ccccc1 (configuration not stated)	–	-40	-20	inhibition [9]: 97%
